# From PMC9890135 (Molecular Cancer Therapeutics, 2022)
# What was measured:
# SNU-5 cells = assay: Cellular proliferation, BrdU incorporation ELISA; format: cell-based; details: Homo sapiens, SNU-5, 48 h, read-out: Proliferation IC50
# Method in brief: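 SNU-5 seeded at 7,500 cells/well in triplicate in IMDM + 10% FBS + 1% penicillin-streptomycin, overnight at 37°C, 5% CO2. Serial dilutions added for 48 h. BrdU labelling 2 h at 37°C. Plates spun 300 × g, 10 min before medium removal. FixDenat 30 min at RT, anti-BrdU-POD 90 min at RT, washes, chemiluminescent read.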
# peripheral leukocytes = assay: Peripheral immunocytes by flow cytometry in MC38 tumor-bearing mice; format: in vivo; details: 7 days, XL092 30 mg/kg
# Method in brief: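 Female C57BL/6 mice (5–6 weeks) inoculated s.c. with 1 × 10^6 MC38 cells, randomised at ~200 mm3. […] single-cell suspensions surface-stained with a lineage panel plus fixable viability dye. Medians compared by Mann–Whitney U.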
# SNU-5 tumors = assay: SNU-5 xenograft tumor growth; format: in vivo, mice; details: 14 days, oral
# Method in brief: (§1)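 Human tumour cells inoculated into the rear flank. Mice randomised at mean volumes of ~200 mm3 (Hs 746T), ~120 mm3 (MDA-MB-231), ~100 mm3 (NCI-H441) or ~90 mm3 (SNU-5). Oral gavage once daily with test compound or vehicle. Tumour volume and body weight measured at least twice weekly. […], using mean volumes at extraction and dosing start.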
# MER = target: T1, MER (Homo sapiens, UniProt Q12866); assay: Inhibition of receptor phosphorylation, ELISA, MERTK-transfected 293A cells; format: cell-based
# T1 sequence (Q12866 21-999): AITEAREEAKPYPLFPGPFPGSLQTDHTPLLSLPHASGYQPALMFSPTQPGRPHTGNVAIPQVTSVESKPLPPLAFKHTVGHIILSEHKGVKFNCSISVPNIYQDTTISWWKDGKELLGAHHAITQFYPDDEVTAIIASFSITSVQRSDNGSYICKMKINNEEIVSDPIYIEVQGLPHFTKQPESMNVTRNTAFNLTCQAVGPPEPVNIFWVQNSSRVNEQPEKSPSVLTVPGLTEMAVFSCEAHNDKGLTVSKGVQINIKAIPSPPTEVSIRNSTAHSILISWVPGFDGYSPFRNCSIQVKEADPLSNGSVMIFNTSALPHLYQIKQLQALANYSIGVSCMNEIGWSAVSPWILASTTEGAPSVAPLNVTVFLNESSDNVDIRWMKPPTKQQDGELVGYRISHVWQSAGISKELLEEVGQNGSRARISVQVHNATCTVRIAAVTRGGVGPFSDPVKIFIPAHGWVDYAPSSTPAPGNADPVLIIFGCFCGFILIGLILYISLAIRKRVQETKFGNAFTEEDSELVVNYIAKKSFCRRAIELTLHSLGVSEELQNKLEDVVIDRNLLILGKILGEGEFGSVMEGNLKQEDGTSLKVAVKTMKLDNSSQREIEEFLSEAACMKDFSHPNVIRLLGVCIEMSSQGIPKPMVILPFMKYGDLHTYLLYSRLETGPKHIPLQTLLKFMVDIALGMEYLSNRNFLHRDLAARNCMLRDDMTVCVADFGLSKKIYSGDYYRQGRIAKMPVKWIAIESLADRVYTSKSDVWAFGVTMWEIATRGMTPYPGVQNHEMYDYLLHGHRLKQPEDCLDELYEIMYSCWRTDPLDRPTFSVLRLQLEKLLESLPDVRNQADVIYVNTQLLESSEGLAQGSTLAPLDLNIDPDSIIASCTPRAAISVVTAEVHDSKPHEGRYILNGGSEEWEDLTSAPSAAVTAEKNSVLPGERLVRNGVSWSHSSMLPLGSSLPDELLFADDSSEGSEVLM
# [1] = tested on: primary human CD14+ monocyte-derived M2 macrophages; assay: Macrophage M2 to M1 repolarization; format: cell-based; details: 2, 4, and 6 μmol/L XL092 for 7 days; 5 donors
# Method in brief: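 CD14+ monocytes (1.0 × 10^6 cells/mL) differentiated 6 days into M2 macrophages, then cryopreserved. Thawed cells seeded at 2.0 × 10^5/well in M2 differentiation medium and exposed to 2, 4 or 6 μmol/L for 7 days at 37°C, 5% CO2, with medium and compound renewed on day 4; triplicate per donor, 5 donors. After Fc block, stained with anti-CD163 and 7-AAD. Viable CD163−/CD163+ ratio expressed as fold change versus DMSO.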
# [2] = tested on: human xenograft murine models; assay: Murine xenograft models overall; format: in vivo, mice; details: after 14 days of daily 10 mg/kg treatments
# Method in brief: as §1
# MC38 tumors = assay: MC38 syngeneic tumor model, XL092 and ICI combination studies; format: in vivo, mice; details: XL092 3 mg/kg orally once a day, anti-PD-1 5 mg/kg twice a week for 2 weeks i.p., 35 days
# [3] = Plasma protein binding, rapid equilibrium dialysis; format: in vitro ADME; details: mouse
# Method in brief: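 Rapid equilibrium dialysis against PBS at 10 μmol/L test compound, 16 h incubation, in triplicate.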
# VEGFR2 [4] = target: VEGFR2 (Mus musculus, UniProt P35918); format: in vivo, mice; details: lung
# Method in brief: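 Hs 746T tumour-bearing mice received single oral doses (30 or 100 mg/kg; n = 5 pooled) or vehicle (n = 6 pooled). Then hVEGF (10 μg i.v.) 3.5 h later, 30 min before sacrifice. Lung homogenate immunoprecipitated overnight with anti-VEGFR2 on Protein A magnetic beads; Western for phospho- and total VEGFR2, infrared imaging. 100 mg/kg group also sampled every 12 h to 48 h.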
# VEGFR2 [5] = target: VEGFR2 (Homo sapiens, UniProt P35968); assay: Inhibition of receptor phosphorylation, ELISA, HUVEC/VEGF165; format: cell-based; details: Cellular IC50 ± SD, VEGFR2 autophosphorylation, serum-free
# Sequence of VEGFR2 (Homo sapiens, UniProt P35968) (P35968 20-1356): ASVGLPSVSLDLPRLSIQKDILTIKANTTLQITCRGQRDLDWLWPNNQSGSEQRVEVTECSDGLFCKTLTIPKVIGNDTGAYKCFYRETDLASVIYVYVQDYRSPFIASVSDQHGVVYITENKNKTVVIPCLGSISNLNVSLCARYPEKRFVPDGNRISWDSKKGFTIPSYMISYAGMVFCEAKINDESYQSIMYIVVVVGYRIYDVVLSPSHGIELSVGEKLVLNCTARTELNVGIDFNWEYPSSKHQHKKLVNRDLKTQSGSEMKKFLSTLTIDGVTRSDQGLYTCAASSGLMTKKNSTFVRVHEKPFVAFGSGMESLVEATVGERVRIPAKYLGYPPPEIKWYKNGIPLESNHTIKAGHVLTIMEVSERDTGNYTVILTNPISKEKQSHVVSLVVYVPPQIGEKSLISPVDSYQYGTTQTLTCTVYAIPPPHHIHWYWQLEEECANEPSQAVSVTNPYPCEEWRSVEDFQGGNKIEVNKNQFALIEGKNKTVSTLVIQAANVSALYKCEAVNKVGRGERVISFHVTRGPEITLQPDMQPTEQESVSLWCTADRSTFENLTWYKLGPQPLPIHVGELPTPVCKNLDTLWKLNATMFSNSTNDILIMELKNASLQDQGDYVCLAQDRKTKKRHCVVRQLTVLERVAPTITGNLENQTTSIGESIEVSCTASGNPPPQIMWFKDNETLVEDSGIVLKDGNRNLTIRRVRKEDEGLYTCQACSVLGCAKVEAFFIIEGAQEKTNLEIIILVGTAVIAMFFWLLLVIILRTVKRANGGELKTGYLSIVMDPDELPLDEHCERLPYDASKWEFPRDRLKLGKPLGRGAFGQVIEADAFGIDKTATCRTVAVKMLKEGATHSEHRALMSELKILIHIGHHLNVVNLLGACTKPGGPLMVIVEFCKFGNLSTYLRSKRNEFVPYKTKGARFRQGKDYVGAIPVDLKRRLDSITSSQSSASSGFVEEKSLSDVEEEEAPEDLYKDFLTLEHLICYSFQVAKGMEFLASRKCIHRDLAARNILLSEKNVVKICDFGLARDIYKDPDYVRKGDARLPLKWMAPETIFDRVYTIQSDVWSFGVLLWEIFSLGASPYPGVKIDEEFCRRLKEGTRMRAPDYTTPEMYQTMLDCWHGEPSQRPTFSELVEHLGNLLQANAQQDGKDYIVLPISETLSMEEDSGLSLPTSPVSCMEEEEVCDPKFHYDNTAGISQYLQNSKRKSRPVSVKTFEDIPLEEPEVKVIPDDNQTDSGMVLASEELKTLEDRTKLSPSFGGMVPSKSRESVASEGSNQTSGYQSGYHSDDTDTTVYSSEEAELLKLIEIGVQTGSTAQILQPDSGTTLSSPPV
# Sequence of VEGFR2 (Mus musculus, UniProt P35918) (P35918 20-1345): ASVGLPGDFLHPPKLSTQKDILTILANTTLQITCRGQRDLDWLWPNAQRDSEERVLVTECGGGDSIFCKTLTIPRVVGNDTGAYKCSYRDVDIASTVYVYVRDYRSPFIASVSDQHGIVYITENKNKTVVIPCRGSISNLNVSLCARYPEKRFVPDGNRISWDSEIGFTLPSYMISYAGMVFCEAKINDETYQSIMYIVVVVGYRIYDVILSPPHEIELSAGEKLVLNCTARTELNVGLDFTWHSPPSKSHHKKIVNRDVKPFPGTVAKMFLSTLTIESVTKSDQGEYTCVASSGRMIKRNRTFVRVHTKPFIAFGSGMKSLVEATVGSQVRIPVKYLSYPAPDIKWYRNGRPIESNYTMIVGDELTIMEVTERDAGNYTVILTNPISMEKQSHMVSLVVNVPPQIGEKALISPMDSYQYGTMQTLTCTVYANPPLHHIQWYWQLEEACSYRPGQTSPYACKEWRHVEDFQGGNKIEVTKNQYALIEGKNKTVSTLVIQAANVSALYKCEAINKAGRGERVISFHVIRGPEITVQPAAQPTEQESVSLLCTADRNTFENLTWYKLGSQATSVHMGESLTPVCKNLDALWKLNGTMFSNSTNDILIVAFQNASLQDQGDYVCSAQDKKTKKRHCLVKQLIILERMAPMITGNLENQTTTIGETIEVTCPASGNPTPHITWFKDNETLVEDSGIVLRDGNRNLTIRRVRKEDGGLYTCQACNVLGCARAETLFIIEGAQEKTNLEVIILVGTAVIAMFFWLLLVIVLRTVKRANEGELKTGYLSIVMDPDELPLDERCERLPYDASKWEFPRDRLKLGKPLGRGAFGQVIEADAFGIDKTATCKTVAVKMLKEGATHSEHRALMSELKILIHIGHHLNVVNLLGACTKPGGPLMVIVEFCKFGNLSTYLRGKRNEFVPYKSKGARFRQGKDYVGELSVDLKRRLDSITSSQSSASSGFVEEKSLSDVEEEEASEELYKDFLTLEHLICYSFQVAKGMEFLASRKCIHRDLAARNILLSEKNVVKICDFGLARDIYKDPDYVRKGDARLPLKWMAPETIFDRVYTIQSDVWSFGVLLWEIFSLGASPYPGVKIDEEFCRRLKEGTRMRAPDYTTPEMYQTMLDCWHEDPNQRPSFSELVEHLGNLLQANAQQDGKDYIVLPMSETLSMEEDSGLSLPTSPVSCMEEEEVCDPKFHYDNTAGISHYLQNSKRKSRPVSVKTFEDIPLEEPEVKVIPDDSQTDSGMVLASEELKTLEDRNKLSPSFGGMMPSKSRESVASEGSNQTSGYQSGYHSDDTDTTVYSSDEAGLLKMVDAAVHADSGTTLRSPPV
smiles,measurement,setting,value
CNC(=O)c1cc2c(Oc3ccc(NC(=O)C4(C(=O)Nc5ccc(F)cc5)CC4)cc3)ccnc2cc1OC [XL092],IC50,SNU-5 cells,98.9 nM
same,peripheral CD4+ T cells relative to vehicle,peripheral leukocytes,significant increases
same,peripheral B cells relative to vehicle,peripheral leukocytes; antibodies 5 mg/kg,significant increases
same,peripheral myeloid cells relative to vehicle,peripheral leukocytes; antibodies 5 mg/kg,significant decreases
same,Tumor growth inhibition,SNU-5 tumors; 3 mg/kg/day,54.2%
same,Tumor growth inhibition,SNU-5 tumors; 10 mg/kg/day,94.7%
same,IC50,MER,6.01 ± 1.56 nM
same,M1 (CD163-negative) to M2 (CD163-positive) ratio,[1],dose-dependent increases
same,TGI (summary over several models),[2],≥ 70%
same,TGI compared with vehicle,MC38 tumors,significant TGI
same,"fraction unbound at 16 h, 10 μmol/L",[3],0.003
same,duration of inhibition of VEGFR2 phosphorylation,"VEGFR2 [4]; Hs 746T model, single dose of 100 mg/kg",approximately 24 hours
same,"pVEGFR2 Inhibition, %","VEGFR2 [4]; Hs 746T tumor-bearing mice, 30 mg/kg single bolus, 4 hours after treatment",complete abolishment
same,IC50,VEGFR2 [5],1.57 ± 1.52 nM
